# ChEMBL document CHEMBL1772950, “Solid phase synthesis and biological activity of tuftsin conjugates” (J Med Chem, 2011)
# Activity calls are given as the source filed them. The calls are words filed in the database; no cut-off is given here. Residues, ends and D or L forms follow the SMILES beside them. *: point of attachment. Acridin9yl(1-NO2,4-Me) = Cc1ccc([N+](=O)[O-])c2c(*)c3ccccc3nc12; X1 = O=C(c1ccc([N+](=O)[O-])c2c(=O)c3ccccc3[nH]c12)*; Acridone(4-CO) = O=C(c1cccc2c(=O)c3ccccc3[nH]c12)*; X2 = O=[N+]([O-])c1cccc2nc3ccccc3c(*)c12; Ahx = NCCCCCC(=O)O; GABA = NCCCC(=O)O; βAla = NCCC(=O)O
# How the values were obtained:
# HL-60 [1] = assay: Anticancer activity against human HL60 cells assessed as cell viability by MTT assay; format: functional, cell-based
# Outline: (§1)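 Cells kept in RPMI 1640 with 10% FBS, 2 mM L-glutamine, penicillin/streptomycin, 37 °C, 5% CO2. Exponentially growing cells exposed continuously to a range of concentrations (10 mM DMSO stocks) for three to four generation times. MTT added for 4 h at 37 °C; formazan read on plate reader. IC50 taken from survival–dose curves versus untreated controls. At least two independent experiments, each in duplicate.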
# A549 [2] = assay: Anticancer activity against human A549 cells assessed as cell viability by MTT assay; format: functional, cell-based; outline: as §1
# [3] = biological target: T1, DNA topoisomerase 1 (Homo sapiens) (UniProt P11387); assay: Inhibition of human topoisomerase I mediated DNA relaxation at 1 to 100 uM
# T1 sequence (whole entry): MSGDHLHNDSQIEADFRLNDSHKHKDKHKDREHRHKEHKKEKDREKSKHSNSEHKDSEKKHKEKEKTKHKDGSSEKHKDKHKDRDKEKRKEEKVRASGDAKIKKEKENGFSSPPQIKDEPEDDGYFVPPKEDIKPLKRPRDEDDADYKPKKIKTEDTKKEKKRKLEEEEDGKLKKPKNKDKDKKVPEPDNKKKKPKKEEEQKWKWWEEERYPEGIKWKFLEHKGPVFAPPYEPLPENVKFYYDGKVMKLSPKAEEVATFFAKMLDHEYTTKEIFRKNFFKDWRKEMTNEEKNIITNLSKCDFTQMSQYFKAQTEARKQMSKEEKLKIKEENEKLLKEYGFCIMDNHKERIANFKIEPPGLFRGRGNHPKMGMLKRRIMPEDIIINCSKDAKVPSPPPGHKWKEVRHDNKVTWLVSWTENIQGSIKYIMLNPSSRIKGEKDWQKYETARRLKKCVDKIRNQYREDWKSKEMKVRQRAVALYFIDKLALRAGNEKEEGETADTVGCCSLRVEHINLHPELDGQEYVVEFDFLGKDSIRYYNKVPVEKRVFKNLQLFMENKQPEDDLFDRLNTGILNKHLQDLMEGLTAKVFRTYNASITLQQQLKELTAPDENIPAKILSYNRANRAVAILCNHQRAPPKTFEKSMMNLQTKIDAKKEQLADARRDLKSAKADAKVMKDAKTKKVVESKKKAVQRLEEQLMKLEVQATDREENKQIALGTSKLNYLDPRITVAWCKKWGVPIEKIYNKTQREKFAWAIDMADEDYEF
# Outline: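 Relaxation of 200 ng supercoiled pBR322 DNA by purified human topoisomerase I, in 10 mM Tris-HCl pH 7.5, 7.5 mM MgCl2, 60 mM KCl. Run 30 min at 37 °C, stopped with SDS/EDTA loading buffer. Products resolved on 1.2% agarose in TBE at 0.5 V/cm for 18 h, stained with ethidium bromide, imaged under UV.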
# HL-60 [4] = assay: Induction apoptosis in human HL60 cells assessed as change in nuclear morphology at 25 uM after 24 to 72 hrs by fluorescence microscopy; format: functional, cell-based
# HL-60 [5] = assay: Cell cycle arrest in human HL60 cells assessed as accumulation at early S phase after 72 hrs by flow cytometry; format: functional, cell-based
# A549 [6] = assay: Cell cycle arrest in human A549 cells assessed as accumulation at M phase after 72 hrs by flow cytometry; format: functional, cell-based
# A549 [7] = assay: Cell cycle arrest in human A549 cells assessed as accumulation at early S phase after 72 hrs by flow cytometry; format: functional, cell-based
# A549 [8] = assay: Cell cycle arrest in human A549 cells assessed as accumulation at G2 phase after 72 hrs by flow cytometry; format: functional, cell-based
# HL-60 [9] = assay: Cell cycle arrest in human HL60 cells assessed as accumulation at G2 phase after 72 hrs by flow cytometry; format: functional, cell-based
# HL-60 [10] = assay: Cell cycle arrest in human HL60 cells assessed as accumulation at M phase after 72 hrs by flow cytometry; format: functional, cell-based
# HL-60 [11] = assay: Cell cycle arrest in human HL60 cells assessed as accumulation at S phase after 24 hrs by flow cytometry; format: functional, cell-based
# HL-60 [12] = assay: Cell cycle arrest in human HL60 cells assessed as accumulation at G2 phase after 24 hrs by flow cytometry; format: functional, cell-based
# HL-60 [13] = assay: Cell cycle arrest in human HL60 cells assessed as accumulation at M phase after 24 hrs by flow cytometry; format: functional, cell-based
# A549 [14] = assay: Cell cycle arrest in human A549 cells assessed as accumulation at G2 phase after 24 hrs by flow cytometry; format: functional, cell-based
# A549 [15] = assay: Cell cycle arrest in human A549 cells assessed as accumulation at M phase after 24 hrs by flow cytometry; format: functional, cell-based
# A549 [16] = assay: Cell cycle arrest in human A549 cells assessed as accumulation at S phase after 24 hrs by flow cytometry; format: functional, cell-based
# [17] = biological target: DNA topoisomerase II alpha (Homo sapiens) (UniProt P11388); assay: Inhibition of human topoisomerase II mediated DNA relaxation at 1 to 100 uM
# Sequence of DNA topoisomerase II alpha (Homo sapiens) (P11388 whole entry, looked up): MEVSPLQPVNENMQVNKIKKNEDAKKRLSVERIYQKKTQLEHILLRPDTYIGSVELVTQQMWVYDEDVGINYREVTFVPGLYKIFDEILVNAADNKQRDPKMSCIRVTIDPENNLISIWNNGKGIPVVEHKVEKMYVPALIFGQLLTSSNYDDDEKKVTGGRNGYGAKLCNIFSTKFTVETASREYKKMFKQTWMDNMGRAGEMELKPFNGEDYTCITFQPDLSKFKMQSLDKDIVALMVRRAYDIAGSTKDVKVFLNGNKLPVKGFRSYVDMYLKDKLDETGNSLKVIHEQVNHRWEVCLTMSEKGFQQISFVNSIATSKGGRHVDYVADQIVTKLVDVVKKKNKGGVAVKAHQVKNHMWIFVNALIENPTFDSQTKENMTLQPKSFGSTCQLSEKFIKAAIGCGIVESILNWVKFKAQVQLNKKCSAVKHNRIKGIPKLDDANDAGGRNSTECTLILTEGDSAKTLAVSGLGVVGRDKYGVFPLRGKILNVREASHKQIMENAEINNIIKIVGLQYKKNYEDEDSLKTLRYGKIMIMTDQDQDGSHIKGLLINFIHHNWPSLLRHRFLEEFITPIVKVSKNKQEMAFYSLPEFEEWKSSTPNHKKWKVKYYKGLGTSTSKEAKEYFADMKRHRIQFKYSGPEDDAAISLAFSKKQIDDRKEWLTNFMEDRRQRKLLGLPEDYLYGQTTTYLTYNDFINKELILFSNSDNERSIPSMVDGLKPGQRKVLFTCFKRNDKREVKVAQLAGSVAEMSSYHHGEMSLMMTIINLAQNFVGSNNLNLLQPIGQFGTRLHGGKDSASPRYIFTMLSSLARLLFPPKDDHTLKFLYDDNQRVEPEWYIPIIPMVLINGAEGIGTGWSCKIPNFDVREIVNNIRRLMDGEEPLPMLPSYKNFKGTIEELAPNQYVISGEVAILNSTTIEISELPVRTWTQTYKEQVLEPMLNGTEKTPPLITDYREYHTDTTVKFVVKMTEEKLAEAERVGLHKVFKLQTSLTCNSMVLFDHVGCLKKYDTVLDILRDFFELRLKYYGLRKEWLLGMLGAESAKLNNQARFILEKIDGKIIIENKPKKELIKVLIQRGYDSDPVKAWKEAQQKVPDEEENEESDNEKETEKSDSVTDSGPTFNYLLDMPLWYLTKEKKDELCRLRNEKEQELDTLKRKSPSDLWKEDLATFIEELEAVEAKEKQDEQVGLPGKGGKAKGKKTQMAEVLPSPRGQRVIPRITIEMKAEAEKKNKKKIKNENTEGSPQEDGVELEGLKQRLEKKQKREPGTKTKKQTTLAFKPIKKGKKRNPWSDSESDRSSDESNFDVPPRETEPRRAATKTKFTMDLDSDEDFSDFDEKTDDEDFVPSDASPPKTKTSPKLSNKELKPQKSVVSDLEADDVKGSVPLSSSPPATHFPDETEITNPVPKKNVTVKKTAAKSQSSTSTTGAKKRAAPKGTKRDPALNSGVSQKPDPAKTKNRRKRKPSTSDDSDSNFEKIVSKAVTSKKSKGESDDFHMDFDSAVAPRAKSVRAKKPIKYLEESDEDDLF
Structure (SMILES),IC50 (HL-60 [1]),IC50 (A549 [2]),also measured
"CC[C@H](C)[C@H](N)C(=O)NCCCC[C@H](NC(=O)[C@@H]1CCCN1C(=O)[C@H](CCCNC(=N)N)NC(=O)CCCCCNc1c2ccccc2nc2c(C)ccc([N+](=O)[O-])c12)C(=O)N[C@H](C(=O)O)[C@@H](C)O ({Acridin9yl(1-NO2,4-Me)-Ahx}-RPK(Ile)T-OH)",23.2 µM,47.3 µM,–
C[C@@H](O)[C@H](NC(=O)c1cccc2c(=O)c3ccccc3[nH]c12)C(=O)N[C@@H](CCCCNC(=O)CN)C(=O)N1CCC[C@H]1C(=O)N[C@@H](CCCNC(=N)N)C(=O)O ({Acridone(4-CO)}-TK(Gly)PR-OH),> 100 µM,> 100 µM,–
O=C(O)c1ccc([N+](=O)[O-])c2c(=O)c3ccccc3[nH]c12,> 100 µM,> 100 µM,–
C[C@@H](O)[C@H](NC(=O)[C@H](CCCCNC(=O)CN)NC(=O)[C@@H]1CCCN1C(=O)[C@H](CCCNC(=N)N)NC(=O)c1cccc2c(=O)c3ccccc3[nH]c12)C(=O)O ({Acridone(4-CO)}-RPK(Gly)T-OH),> 100 µM,> 100 µM,–
C[C@@H](O)[C@H](NC(=O)[C@H](CCCCN)NC(=O)[C@@H]1CCCN1C(=O)[C@H](CCCNC(=N)N)Nc1ccc(O)c2c1C(=O)c1ccccc1C2=O)C(=O)O,> 100 µM,> 100 µM,–
"Cc1ccc([N+](=O)[O-])c2c(NCCC(=O)N[C@H](C(=O)N[C@@H](CCCCNC(=O)CN)C(=O)N3CCC[C@H]3C(=O)N[C@@H](CCCNC(=N)N)C(=O)O)[C@@H](C)O)c3ccccc3nc12 ({Acridin9yl(1-NO2,4-Me)-βAla}-TK(Gly)PR-OH)",55.5 µM,76.5 µM,–
CC(C)[C@H](N)C(=O)NCCCC[C@H](NC(=O)[C@@H]1CCCN1C(=O)[C@H](CCCNC(=N)N)Nc1ccc(O)c2c1C(=O)c1ccccc1C2=O)C(=O)N[C@H](C(=O)O)[C@@H](C)O,–,41.5 µM,–
C[C@H](N)C(=O)NCCCC[C@H](NC(=O)[C@@H]1CCCN1C(=O)[C@H](CCCNC(=N)N)Nc1ccc(O)c2c1C(=O)c1ccccc1C2=O)C(=O)N[C@H](C(=O)O)[C@@H](C)O,> 100 µM,> 100 µM,–
CC[C@H](C)[C@H](N)C(=O)NCCCC[C@H](NC(=O)[C@@H]1CCCN1C(=O)[C@H](CCCNC(=N)N)NC(=O)c1cccc2c(=O)c3ccccc3[nH]c12)C(=O)N[C@H](C(=O)O)[C@@H](C)O ({Acridone(4-CO)}-RPK(Ile)T-OH),> 100 µM,> 100 µM,–
CC[C@H](C)[C@H](N)C(=O)NCCCC[C@H](NC(=O)[C@@H](NC(=O)c1ccc([N+](=O)[O-])c2c(=O)c3ccccc3[nH]c12)[C@@H](C)O)C(=O)N1CCC[C@H]1C(=O)N[C@@H](CCCNC(=N)N)C(=O)O (X1-TK(Ile)PR-OH),> 100 µM,> 100 µM,–

# The next compounds have a lower IC50 (A549 [2]) than those just listed; values first:
IC50 (HL-60 [1]),IC50 (A549 [2]),Structure (SMILES),also measured
> 100 µM,38.9 µM,CC[C@H](C)[C@H](N)C(=O)NCCCC[C@H](NC(=O)[C@@H]1CCCN1C(=O)[C@H](CCCNC(=N)N)NC(=O)c1ccc([N+](=O)[O-])c2c(=O)c3ccccc3[nH]c12)C(=O)N[C@H](C(=O)O)[C@@H](C)O (X1-RPK(Ile)T-OH),–
18.9 µM,6 µM,O=C(O)CCNc1c2ccccc2nc2cccc([N+](=O)[O-])c12,–
71.5 µM,33.9 µM,C[C@@H](O)[C@H](NC(=O)[C@H](CCCCNC(=O)CN)NC(=O)[C@@H]1CCCN1C(=O)[C@H](CCCNC(=N)N)NC(=O)CCNc1c2ccccc2nc2cccc([N+](=O)[O-])c12)C(=O)O ({X2-βAla}-RPK(Gly)T-OH),–
11.3 µM,8.7 µM,"CC[C@H](C)[C@H](N)C(=O)NCCCC[C@H](NC(=O)[C@@H](NC(=O)CCCCCNc1c2ccccc2nc2c(C)ccc([N+](=O)[O-])c12)[C@@H](C)O)C(=O)N1CCC[C@H]1C(=O)N[C@@H](CCCNC(=N)N)C(=O)O ({Acridin9yl(1-NO2,4-Me)-Ahx}-TK(Ile)PR-OH)",–
15.8 µM,15.8 µM,O=C1CCC(=O)c2c1c(O)c1ccccc1c2O,inhibition [3]: Active
13.2 µM,15 µM,"Cc1ccc([N+](=O)[O-])c2c(NCCCCCC(=O)N[C@H](C(=O)N[C@@H](CCCCN)C(=O)N3CCC[C@H]3C(=O)N[C@@H](CCCNC(=N)N)C(=O)O)[C@@H](C)O)c3ccccc3nc12 ({Acridin9yl(1-NO2,4-Me)-Ahx}-TKPR-OH)",–
22.1 µM,25.6 µM,"Cc1ccc([N+](=O)[O-])c2c(NCCCCCC(=O)N[C@@H](CCCNC(=N)N)C(=O)N3CCC[C@H]3C(=O)N[C@@H](CCCCN)C(=O)N[C@H](C(=O)O)[C@@H](C)O)c3ccccc3nc12 ({Acridin9yl(1-NO2,4-Me)-Ahx}-RPKT-OH)",–
17.2 µM,3 µM,"Cc1ccc([N+](=O)[O-])c2c(NCCCC(=O)N[C@H](C(=O)N[C@@H](CCCCNC(=O)CN)C(=O)N3CCC[C@H]3C(=O)N[C@@H](CCCNC(=N)N)C(=O)O)[C@@H](C)O)c3ccccc3nc12 ({Acridin9yl(1-NO2,4-Me)-GABA}-TK(Gly)PR-OH)",Activity (HL-60 [4]): inactive; Activity (HL-60 [5]): Active; Activity (A549 [6]): Active; Activity (A549 [7]): Active; Activity (A549 [8]): Active; Activity (HL-60 [9]): Active; Activity (HL-60 [10]): Active; Activity (HL-60 [11]): Active; Activity (HL-60 [12]): Active; Activity (HL-60 [13]): Active; Activity (A549 [14]): Active; Activity (A549 [15]): Active; Activity (A549 [16]): Active; inhibition [17]: inactive
32.4 µM,14.2 µM,C[C@@H](O)[C@H](Nc1ccc(O)c2c1C(=O)c1ccccc1C2=O)C(=O)N[C@@H](CCCCN)C(=O)N1CCC[C@H]1C(=O)N[C@@H](CCCNC(=N)N)C(=O)O,inhibition [3]: Active
17.5 µM,18.7 µM,Cc1ccc([N+](=O)[O-])c2c(NCCCCCC(=O)O)c3ccccc3nc12,–
15.5 µM,17.6 µM,Cc1ccc([N+](=O)[O-])c2c(NCCCC(=O)O)c3ccccc3nc12,Activity (HL-60 [4]): Active; Activity (HL-60 [5]): Active; Activity (A549 [6]): Active; Activity (A549 [7]): Active; Activity (A549 [8]): Active; Activity (HL-60 [9]): Active; Activity (HL-60 [10]): Active; Activity (HL-60 [11]): Active; Activity (HL-60 [12]): Active; Activity (HL-60 [13]): Active; Activity (A549 [14]): Active; Activity (A549 [15]): Active; Activity (A549 [16]): Active; inhibition [17]: inactive
